# Only some compounds are listed: those with a hit (about 1.5% of all), similar ones and a draw of the others.
# NRP1-CendR mod: modulators of CendR peptide binding to human neuropilin-1. O14786. FAM-RPARPAR peptide binding to NRP-1, fluorescence polarization. inhibition, % at 25 µM. actives 0.85% (n = 360,000);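 active = inhibition or corrected inhibition above about 18%, plus a signal ratio from 0.5 to 1.5, limit read from the data, passing the limit was not always enough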
# MT1-MMP act inh: MT1-MMP (human) activation inhibition | P50281 | HT1080 RFP-PRO-GFP cells, GFP/RFP ratio fluorescence, overnight; percent of plate control window, DMSO zero | GFP/RFP ratio change, % at 20 µM | actives 0.061% (n = 360,000);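 active = GFP/RFP ratio change of at least 30% with cell ATP level not reduced by more than half and red fluorescence within 50% of control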
#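 Assay system: RFP-PRO-GFP reporter HT1080 cells; read-out basis: GFP/RFP fluorescence ratio; benchmarks: DMSO wells and RFP-L50D-GFP cells; doses: 20 µM single dose, 1% DMSO; schedule: overnight cell settling, then overnight compound exposure, 37 °C, 5% CO2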
# DAGLB inhibitor: blocks human DAGLB lipase activity; inhibition, % at 5.17 µM; Q8NCG7; actives 0.059% (n = 340,000); HEK293T DAGLB membrane lysate, EnzChek fluorogenic substrate; in the data active = inhibition above about 34%
# UCH37 DUB inh: human UCH37 deubiquitinating enzyme inhibition. Q9Y5K5. purified proteasome/UCH37, Ub-AMC cleavage fluorescence. inhibition, % (no concentration beside the values). actives 0.33% (n = 330,000). AID 588478;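 active = mean inhibition over replicate wells above about 20%, limit read from the data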
#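 Material: human UCH37 enzyme supplied as purified proteasome complex / Amount: 0.15 nM proteasome as dispensed / Buffer or medium: pH 7.4 Tris-HCl (50 mM) with ovalbumin, ATP-MgCl2, DTT / Times: preincubation 30 min, reaction 25 min, room temperature / Technique: AMC fluorescence from Ub-AMC cleavage, excitation 355 nm, emission 460 nm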
# Fh CTSL1 inh: cathepsin L1 inhibition, PFM18AAP counter-screen. inhibition, % at 5.96 µM. actives 0.49% (n = 300,000). AID 1906. recombinant F. hepatica cathepsin L1, Z-Leu-Arg-MCA fluorescence;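 active = inhibition above the mean of all tested compounds plus 3 SD, set per screening campaign, cut at about 17% in these data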
# UCH37 reconfirm: UCH37 Ub-AMC cleavage inhibition, confirmed; shares compounds with UCH37 DUB inh; Proteasome-bound UCH37, Ub-AMC cleavage fluorescence; inhibition, % at 20 µM; actives 27% (n = 480); AID 624100;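 active = average inhibition over replicates above about 50%, so the earlier screening hit is confirmed, limit read from the data; inactive = the rest, counted as false positives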;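 note: based on cleavage rate fitted by regression over a 30 min kinetic read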
# A number is an active result; 0 = inactive; - = not tested or not shown.
SMILES,NRP1-CendR mod,MT1-MMP act inh,DAGLB inhibitor,UCH37 DUB inh,Fh CTSL1 inh,UCH37 reconfirm
NC(=NN=Cc1cccs1)SC1CC(=O)N(c2cccc([N+](=O)[O-])c2)C1=O (stereo not drawn),-,-,-,0,-,-
Clc1ccc(Nc2nc(-c3ccncc3)cs2)cc1,0,0,0,49,0,0
NS(=O)(=O)c1ccc2c(c1)C(=NO)c1cc(S(N)(=O)=O)ccc1-2,0,0,0,0,0,-
O=C(CNc1cccc2ccccc12)NN=C/C=C/c1ccco1,-,-,-,0,-,-
CCCCNC1=CC(=O)C(NCCCC)=CC1=O,0,0,0,0,-,-
COc1cc(C=NNC(=O)C2CC3C=CC2C3)ccc1O (stereo not drawn),-,-,-,0,-,-
CCOC(=O)c1c(N2C(=O)C3CC(C)=C(C)CC3C2=O)sc(C)c1C (stereo not drawn),0,0,0,43,0,64
CCCCNC1=CC(=O)C(=O)c2ccccc21,0,0,0,49,0,0
Cc1[nH][nH]c(=O)c1C(c1cc([N+](=O)[O-])ccc1O)c1c(C)[nH][nH]c1=O,0,0,0,0,0,-
O=C1C=C(Nc2ccccc2C(=O)O)c2ccccc2C1=O,0,0,0,82,29,93
COc1cccc(C=NNC(=O)C(C)Cn2cnc3ccccc32)c1 (stereo not drawn),-,-,-,0,-,-
Cc1ccc(S(=O)(=O)/N=C2\C=C(Nc3ccc(O)cc3)C(=O)c3ccccc32)cc1,0,0,46,48,-,0
COc1ccc(C[C@H]2CN3C(=NC[C@H]3C)N2CCNC(=O)c2ccc(C)c(Br)c2)cc1,0,0,0,0,0,-
COC/C=C/C1=CC2=CC(=O)C(C)(OC(=O)c3cnc4ccccc4n3)C(=O)C2=CN1C1CC1 (stereo not drawn),0,0,0,47,0,0
C[C@@H]1NC(=O)[C@H](CCC(N)=O)NC(=O)c2cc([N+](=O)[O-])cc(I)c2NCC[C@@H](C(N)=O)NC1=O,-,-,-,50,0,0
C(=NNCc1ccccc1)c1ccc2ncccc2c1,-,-,-,0,-,-
CS(=O)(=O)NCCC1=CCCCC1,0,0,0,44,0,80
N#CC(=NNc1ccc(OC(F)(F)F)cc1)C(N)=S,-,-,-,0,-,-
CC(=O)N1CCCc2cc(S(=O)(=O)NCCC3=CCCCC3)ccc21,0,0,0,54,0,76
COc1cc(NCCCCC(C)N)c2nccc(C)c2c1 (stereo not drawn),0,0,0,-,-,-
CCOc1ccc(C(=O)NCCC2=CCCCC2)cc1OCC,0,0,0,32,0,0
CC(=O)C1=C(C)N=c2sc(=Cc3ccc4c(c3)OCO4)c(=O)n2C1c1ccc(N(C)C)cc1 (stereo not drawn),-,-,-,0,-,-
O=c1oc2ccccc2nc1C=C(O)/C=C/c1ccc(F)cc1,-,-,-,0,-,-
COc1ccc(C(=O)Nc2cccc(N(C)S(C)(=O)=O)c2)cc1OC,0,0,0,0,0,-
O=C1C=C(Nc2ccccc2)c2ccccc2C1=O,0,0,0,65,-,0
SMILES,NRP1-CendR mod,MT1-MMP act inh,DAGLB inhibitor,UCH37 DUB inh,Fh CTSL1 inh,UCH37 reconfirm
CC(=Cc1ccccc1)C=C1SC(=S)N(CCCC(=O)Nc2ccc(C(=O)O)cc2)C1=O,0,0,-,-,-,-
COc1ccc(N(N=C2Sc3ccccc3C2=O)C(C)=O)cc1,-,-,-,78,-,0
CSCC[C@H](NC(=O)OC(C)(C)C)c1nnc(SCC(N)=O)o1,0,0,0,0,0,-
O=C(O)CC/C(=C\c1ccc(N2CCOCC2)c([N+](=O)[O-])c1)c1nc2ccccc2s1,0,0,0,26,-,0
O=C(CNc1ccc2ccccc2c1)NN=Cc1ccc(OC(=O)/C=C/c2ccco2)cc1,-,-,-,0,-,-
CCc1noc2c1C(=NO)CC(c1ccccc1)C2 (stereo not drawn),-,-,-,0,-,-
Cc1ccc(C)c(OCC(=O)NN=Cc2cccn2C)c1,-,-,-,0,-,-
CC(=NNC(=O)CSc1nnc(C)s1)c1ccc(Cl)cc1,-,-,-,0,-,-
Cn1c(CNC(=O)c2ccccc2F)nnc1SCC(=O)NCc1ccccc1,0,0,0,0,0,-
CCCCn1cnc2c(c(-c3ccccc3)c(-c3ccccc3)n2Cc2ccco2)c1=N,0,0,-,0,0,-
CC(C)C(C(=O)Nc1ccccc1)N1C(=O)c2ccccc2C1=O (stereo not drawn),0,0,0,0,0,-
COc1ccc(C=NNC(=O)c2[nH]c3ccc(Br)cc3c2-c2ccccc2)cc1,-,-,-,0,-,-
NC1=C(Cl)C(=O)c2ccc(S(N)(=O)=O)cc2C1=O,0,0,0,89,-,92
C=C(c1ccccc1)c1ccccc1N,0,0,0,40,0,0
NC(=O)CC(NC(=O)Cc1ccc(Cl)cc1)c1ccc(NCCc2ccccc2F)c([N+](=O)[O-])c1 (stereo not drawn),0,0,0,48,0,0
CC(C)c1ccc(NC(=O)C2CC(=O)N=C(N)S2)cc1 (stereo not drawn),0,0,0,26,0,55
O=C(CN1C(=O)c2ccccc2C1=O)Nc1cccc2cccnc12,0,0,0,0,0,-
COc1ccc(C)cc1S(=O)(=O)N1CCC(C(=O)NCCC2=CCCCC2)CC1,0,0,0,32,0,0
COc1ccc(C)cc1S(=O)(=O)NCCC1=CCCCC1,0,0,0,58,0,0
CCOc1ccc(CNC(=S)NN=Cc2ccncc2)cc1,-,-,-,44,-,0
COc1ccc(C=NNC(=O)c2nn(-c3ccc(Cl)cc3)c(=O)c3c(N)scc23)cc1,-,-,-,0,-,-
COc1ccc(/C=C2/SC(=S)N(CCC(=O)O)C2=O)cc1,0,0,0,0,0,-
COc1cc(NCCCCCCN)c2ncccc2c1OC,31,0,0,69,-,70
Cn1c(=O)c2ccccc2n(CC(=O)NCCC2=CCCCC2)c1=O,0,0,0,32,0,0
O=C(NC1=C(NC2CCS(=O)(=O)C2)C(=O)c2ccccc2C1=O)c1ccccc1 (stereo not drawn),0,0,0,62,0,60
CC(=O)[C@H]1[C@@H]2C(=O)N(c3cccc(Cl)c3)C(=O)[C@@H]2[C@H]2c3ccccc3C=CN21,0,0,0,40,0,0
Cc1ccoc1C(=O)NCCCNC(=O)c1occc1C,0,0,0,48,0,0
Cc1c(N=C2C=CC(=O)c3ccccc32)c(=O)n(-c2ccccc2)n1C,38,0,0,61,-,0
N#Cc1c(N=Cc2cc3ccccc3s2)sc2c1CCC2,-,-,-,0,-,-
Cc1c(NC(=O)C(C)OC(=O)c2ccc([N+](=O)[O-])s2)c(=O)n(-c2ccccc2)n1C (stereo not drawn),0,0,0,77,28,0
